Source: ChEMBL document CHEMBL4842338, “System-oriented optimization of multi-target 2,6-diaminopurine derivatives: Easily accessible broad-spectrum antivirals active against flaviviruses, influenza virus and SARS-CoV-2” (Eur J Med Chem, 2021)

Experiments:
[1] = Cytotoxicity against human A549 cells assessed as reduction in cell viability measured after 24 hrs by MTT assay; format: cell-based; details: A549 cells
[2] = test system: Influenza A virus; assay: Antiviral activity against Influenza A Puerto Rico/8/34/H1N1 infected in human A549 cells assessed as inhibition of viral replication after 24 hrs by hemagglutination assay; format: functional, organism-based; details: A/Puerto Rico/8/1934(H1N1), A549, 24 h
[3] = Selectivity index, ratio of CC50 for human Huh-7 cells to IC50 for Zika virus H/PF/2013 infected in pre-seeded Huh-7 cells assessed as inhibition of viral replication incubated for 72 hrs by immunodetection based secondary yield reduction assay; format: toxicity, cell-based; details: read-out: Selectivity Index
[4] = test system: Zika virus; assay: Antiviral activity against Zika virus H/PF/2013 infected in pre-seeded Huh-7 cells assessed as inhibition of viral replication incubated for 72 hrs by immunodetection based direct yield reduction assay; format: functional, organism-based; details: H/PF/2013, Huh-7, 72 h
Outline: (§1)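 Direct yield reduction in Huh7 cells (7000/well), infected with 50 TCID₅₀ of DENV or ZIKV, or 25 TCID₅₀ of WNV. Adsorption 1 h at 37 °C, then virus removed and serial compound dilutions added. Incubated 72 h (DENV, ZIKV) or 48 h (WNV). Viral antigen immunodetected on the monolayer. IC₅₀ by non-linear regression, mean of three experiments. SI = CC₅₀ (Huh7, CellTiter-Glo luminescence)/IC₅₀.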

[5] = (§2) Cytotoxicity against African green monkey Vero E6 cells infected with SARS-COV-2 by celltiter-glo luminescent cell viability assay; format: cell-based, Vero C1008; details: chlorocebus sabaeus, Vero E6 cells infected with SARS-COV-2
Outline: (§3)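 Compound-exposed cells assessed by CellTiter-Glo luminescence versus DMSO control; CC50 from dose-response.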

[6] = test system: Zika virus; assay: Antiviral activity against Zika virus H/PF/2013 infected in pre-seeded Huh-7 cells assessed as inhibition of viral replication incubated for 72 hrs by immunodetection based plaque reduction assay; format: functional, organism-based; details: H/PF/2013, Huh-7, 72 h
[7] = test system: West Nile virus; assay: Antiviral activity against West Nile virus lineage 1 (Italy/2009) infected in pre-seeded Huh-7 cells assessed as inhibition of viral replication incubated for 48 hrs by immunodetection based plaque reduction assay; format: functional, organism-based; details: Huh-7, 48 h
[8] = Selectivity index, ratio of CC50 for human Huh-7 cells to IC50 for West Nile virus lineage 1 (Italy/2009) infected in pre-seeded Huh-7 cells assessed as inhibition of viral replication incubated for 48 hrs by immunodetection based plaque reduction assay; format: toxicity, cell-based; details: read-out: Selectivity Index
[9] = test system: dengue virus type 2; assay: Antiviral activity against Dengue virus serotype 2 New Guinea C infected in pre-seeded Huh-7 cells assessed as inhibition of viral replication incubated for 72 hrs by immunodetection based plaque reduction assay; format: functional, organism-based; details: Huh-7, 72 h
[10] = Selectivity index, ratio of CC50 for human Huh-7 cells to IC50 for Dengue virus serotype 2 New Guinea C infected in pre-seeded Huh-7 cells assessed as inhibition of viral replication incubated for 72 hrs by immunodetection based plaque reduction assay; format: toxicity, cell-based; details: read-out: Selectivity Index
[11] = Selectivity index, ratio of CC50 for human Huh-7 cells to IC50 for Zika virus H/PF/2013 infected in pre-seeded Huh-7 cells assessed as inhibition of viral replication incubated for 72 hrs by immunodetection based direct yield reduction assay; format: toxicity, cell-based; details: read-out: Selectivity Index; outline: as §1
[12] = test system: Influenza A virus; assay: Antiviral activity against Influenza A Puerto Rico/8/34/H1N1 infected in MDCK cells assessed as inhibition of viral replication measured in supernatants of infected cells after 24 hrs by hemagglutination assay; format: functional, organism-based; details: A/Puerto Rico/8/1934(H1N1)
[13] = Cytotoxicity against MDCK cells assessed as reduction in cell viability measured after 24 hrs by MTT assay; format: cell-based, Canis lupus familiaris; details: dog, MDCK cells
[14] = Selectivity index, ratio of CC50 for human Huh-7 cells to IC50 for West Nile virus lineage 1 (Italy/2009) infected in pre-seeded Huh-7 cells assessed as inhibition of viral replication incubated for 48 hrs by immunodetection based direct yield reduction assay; format: toxicity, cell-based; details: read-out: Selectivity Index; outline: as §1
[15] = test system: West Nile virus; assay: Antiviral activity against West Nile virus lineage 1 (Italy/2009) infected in pre-seeded Huh-7 cells assessed as inhibition of viral replication incubated for 48 hrs by immunodetection based direct yield reduction assay; format: functional, organism-based; details: West Nile virus, lineage 1 (Italy/2009), Huh-7, 48 h; read-out: IC50
[16] = Selectivity index, ratio of CC50 for human A549 cells to IC50 for Influenza A Puerto Rico/8/34/H1N1 infected in human A549 cells; format: toxicity, cell-based; details: read-out: Selectivity Index
Outline: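 MDCK or A549 cells (2.5 × 10⁵/well) infected with A/Puerto Rico/8/34 H1N1 for 1 h at 37 °C, then washed. Compound (0.5–20 μM) added in 2% FBS medium for 24 h, with DMSO final ≤0.2%. Virus in supernatants read by hemagglutination. CC₅₀ by MTT (2 × 10⁴ cells/well, same concentrations, 24 h, absorbance 570 nm). SI = CC₅₀/IC₅₀.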

[17] = test system: dengue virus type 2; assay: Antiviral activity against Dengue virus serotype 2 New Guinea C infected in pre-seeded Huh-7 cells assessed as inhibition of viral replication incubated for 72 hrs by immunodetection based direct yield reduction assay; format: functional, organism-based; details: Dengue virus, New Guinea C, Huh-7, 72 h; read-out: IC50
[18] = Selectivity index, ratio of CC50 for human Huh-7 cells to IC50 for Dengue virus serotype 2 New Guinea C infected in pre-seeded Huh-7 cells assessed as inhibition of viral replication incubated for 72 hrs by immunodetection based secondary yield reduction assay; format: toxicity, cell-based; details: read-out: Selectivity Index
[19] = Selectivity index, ratio of CC50 for human Huh-7 cells to IC50 for Dengue virus serotype 2 New Guinea C infected in pre-seeded Huh-7 cells assessed as inhibition of viral replication incubated for 72 hrs by immunodetection based direct yield reduction assay; format: toxicity, cell-based; details: read-out: Selectivity Index; outline: as §1
[20] = Selectivity index, ratio of CC50 for human Huh-7 cells to IC50 for Zika virus H/PF/2013 infected in pre-seeded Huh-7 cells assessed as inhibition of viral replication incubated for 72 hrs by immunodetection based plaque reduction assay; format: toxicity, cell-based; details: read-out: Selectivity Index
[21] = test system: Zika virus; assay: Antiviral activity against Zika virus H/PF/2013 infected in pre-seeded Huh-7 cells assessed as inhibition of viral replication incubated for 72 hrs by immunodetection based secondary yield reduction assay; format: functional, organism-based; details: H/PF/2013, Huh-7, 72 h
[22] = test system: SARS-CoV-2; assay: Antiviral activity against SARS-COV 2 infected in monkey Vero E6 cells assessed as inhibition of viral replication at MOI of 0.01 and incubated after 2 hrs post infection for 48 hrs by direct yield reduction assay; format: functional, organism-based; details: Severe acute respiratory syndrome coronavirus 2, Vero C1008
[23] = Cytotoxicity against human Huh-7 cells assessed as reduction in cell viability by Celltiter-Glo luminescent cell viability assay; format: cell-based; details: Huh-7 cells; outline: as §3
[24] = test system: SARS-CoV-2; assay: Antiviral activity against SARS-COV 2 infected in human Calu-3 cells assessed as inhibition of viral replication at MOI of 0.01 and incubated after 2 hrs post infection for 48 hrs by direct yield reduction assay; format: functional, organism-based; details: Severe acute respiratory syndrome coronavirus 2, Calu-3
[25] = (§4) Cytotoxicity against human Calu-3 cells infected with SARS-COV-2 by celltiter-glo luminescent cell viability assay; format: cell-based; details: Calu-3 cells infected with SARS-COV-2; outline: as §3
[26] = Selectivity index, ratio of CC50 for human Calu-3 cells infected with SARS-COV-2 to IC50 for SARS-COV 2 infected in human Calu-3 cells; format: toxicity, cell-based; details: read-out: Selectivity Index
[27] = test system: SARS-CoV-2; assay: Antiviral activity against SARS-COV 2 infected in human Calu-3 cells assessed as inhibition of viral replication at MOI of 0.01 followed by removal of test compound after cell virus adsorption incubated for 72 hrs by ENTRY-DYRA method; format: functional, organism-based; details: Severe acute respiratory syndrome coronavirus 2, Calu-3, 72 h
[28] = test system: Vero C1008; assay: as §2; format: cell-based; details: chlorocebus sabaeus, vero c1008; outline: as §3
[29] = test system: Calu-3; assay: as §4; format: cell-based; details: calu-3; outline: as §3
[30] = test system: Huh-7; assay: Cytotoxicity against human Huh-7 cells infected with SARS-COV-2 assessed as reduction in cell viability by celltiter-glo luminescent cell viability assay; format: cell-based; details: huh-7; outline: as §3
[31] = test system: SARS-CoV-2; assay: Antiviral activity against SARS-COV 2 infected in human Huh-7 cells assessed as inhibition of viral replication at MOI of 0.01 and incubated after 2 hrs post infection for 48 hrs by direct yield reduction assay; format: functional, organism-based; details: Severe acute respiratory syndrome coronavirus 2, Huh-7
[32] = Selectivity index, ratio of CC50 for African green monkey Vero E6 cells infected with SARS-COV-2 to IC50 for SARS-COV 2 infected in monkey Vero E6 cells; format: toxicity, cell-based, Vero C1008; details: read-out: Selectivity Index
[33] = test system: SARS-CoV-2; assay: Antiviral activity against SARS-COV 2 infected in human Huh-7 cells; format: functional, organism-based; details: Severe acute respiratory syndrome coronavirus 2, Huh-7
[34] = Selectivity index, ratio of CC50 for human Huh-7 cells infected with SARS-COV-2 to IC50 for SARS-COV 2 infected in human Huh-7; format: toxicity; details: read-out: Selectivity Index
[35] = test system: SARS-CoV-2; assay: Antiviral activity against SARS-COV 2 infected in African green monkey Vero E6 cells; format: functional, organism-based; details: Severe acute respiratory syndrome coronavirus 2, Vero C1008
[36] = Selectivity index, ratio of CC50 for human Caco-2 cells infected with SARS-COV-2 to IC50 of SARS-COV 2 infected in human Caco-2 cells; format: toxicity, cell-based; details: read-out: Selectivity Index
[37] = test system: Caco-2; assay: Cytotoxicity against human Caco2 cells infected with SARS-COV-2 assessed as reduction in cell viability by celltiter-glo luminescent cell viability assay; format: cell-based; outline: as §3
[38] = test system: SARS-CoV-2; assay: Antiviral activity against SARS-COV 2 infected in human Caco-2 cells; format: functional, organism-based; details: Severe acute respiratory syndrome coronavirus 2, Caco-2
[39] = test system: SARS-CoV-2; assay: Antiviral activity against SARS-COV 2 infected in human Caco-2 cells assessed as inhibition of viral replication at MOI of 0.01 and incubated after 2 hrs post infection for 48 hrs by immunodetection assay; format: functional, organism-based; details: Severe acute respiratory syndrome coronavirus 2, Caco-2

NC(=O)c1ncn([C@@H]2O[C@H](CO)[C@@H](O)[C@H]2O)n1 [RIBAVIRIN]
CC50 at 24 h [1]: > 50 µM | IC50 [2]: 37.4 µM | selectivity ratio at 72 h [3]: 45 | IC50 [4]: 3.8 µM | CC50 [5]: > 400 µM | IC50 [6]: 2.2 µM | IC50 [7]: 6.7 µM | selectivity ratio at 48 h [8]: 30 | IC50 [9]: 4.1 µM | selectivity ratio at 72 h [10]: 49 | selectivity ratio at 72 h [11]: 53 | IC50 [12]: 9.5 µM | CC50 at 24 h [13]: > 50 µM | selectivity ratio at 48 h [14]: 21 | IC50 [15]: 9.5 µM | selectivity ratio [16]: > 1.3 | IC50 [17]: 7.6 µM | selectivity ratio at 72 h [18]: 50 | selectivity ratio at 72 h [19]: 26 | selectivity ratio at 72 h [20]: 91 | IC50 [21]: 4.4 µM | IC50 [22]: 110 µM | CC50 [23]: 200 µM

CN(C)C(=O)COC(=O)Cc1ccc(OC(=O)c2ccc(NC(=N)N)cc2)cc1 [CAMOSTAT]
IC50 [24]: 0.82 µM | CC50 [25]: 200 µM | selectivity ratio [26]: 243 | IC50 [27]: 0.04 µM

CCC(CC)COC(=O)[C@H](C)N[P@](=O)(OC[C@H]1O[C@@](C#N)(c2ccc3c(N)ncnn23)[C@H](O)[C@@H]1O)Oc1ccccc1 [REMDESIVIR]
CC50 [28]: 166 µM | IC50 [24]: 0.11 µM | CC50 [29]: 97 µM | CC50 [30]: 77 µM | IC50 [31]: 0.004 µM | selectivity ratio [26]: 882 | selectivity ratio [32]: 28 | IC50 [33]: 0.002 µM | selectivity ratio [34]: 19200 | IC50 [35]: 26.9 µM | selectivity ratio [36]: 8000 | CC50 [37]: 80 µM | IC50 [38]: 0.38 µM | IC50 [22]: 6 µM | IC50 [39]: 0.01 µM
